Screens as filed in PubChem BioAssay.
Hits are enriched below; roughly 2.6% of the tested compounds scored in any of these assays.
T cruzi repl: T. cruzi replication inhibition. T. cruzi beta-gal in NIH3T3, luminescence, 90 h. inhibition, % (test concentration not listed). 300,000 compounds, 1.4% hits;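 active = mean inhibition across valid replicates above about 55%, limit read from the data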;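 also: signal also drops with host cell toxicity which is not excluded here; 0% = plate median of DMSO wells and 100% = zero luminescence signal; higher percent means less beta-gal luminescence so fewer parasites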
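Incubation – ≥90 h infection period, 3 h prior cell attachment · System – NIH/3T3 fibroblasts plus reporter T. cruzi · Doses – compound pinned at 50 nL/well, DMSO · Read-out basis – percent inhibition of parasite-derived β-gal signal · Signal – luminescent β-galactosidase signal after 60 min lysis · Also added – 5000 T. cruzi trypomastigotes/well · Medium – Low-serum DMEM with 2% FBS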
CHT inh: inhibits the human high affinity choline transporter; B-score at 10 µM; 310,000 compounds, 0.86% hits; CHT-expressing cells, membrane potential dye, choline response; stronger effect = lower value;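 active = B-score over 3 SD under the library average, and starting fluorescence ratio not unusually high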;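 also: choline stimulus applied at its EC90 after an EC20 pre-addition; B-score computed on integrated fluorescence ratio after choline addition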
Target sequence (Q9GZV3 whole entry, looked up): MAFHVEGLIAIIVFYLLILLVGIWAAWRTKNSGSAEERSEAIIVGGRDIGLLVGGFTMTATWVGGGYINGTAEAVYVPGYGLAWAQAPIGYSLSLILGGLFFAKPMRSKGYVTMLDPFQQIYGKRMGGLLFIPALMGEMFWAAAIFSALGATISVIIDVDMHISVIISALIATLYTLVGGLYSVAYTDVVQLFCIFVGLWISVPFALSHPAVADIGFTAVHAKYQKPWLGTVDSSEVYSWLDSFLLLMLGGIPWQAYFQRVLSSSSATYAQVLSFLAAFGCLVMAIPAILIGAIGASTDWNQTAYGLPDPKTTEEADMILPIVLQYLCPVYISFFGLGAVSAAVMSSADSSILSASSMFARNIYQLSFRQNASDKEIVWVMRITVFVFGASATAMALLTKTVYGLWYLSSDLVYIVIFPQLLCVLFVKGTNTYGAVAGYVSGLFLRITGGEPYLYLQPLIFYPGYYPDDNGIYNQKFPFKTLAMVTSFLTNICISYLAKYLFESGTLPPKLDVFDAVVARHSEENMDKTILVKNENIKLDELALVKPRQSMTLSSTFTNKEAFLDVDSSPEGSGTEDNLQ
CHT allo act: allosterically activates the human high affinity choline transporter. CHT-expressing cells, membrane potential dye, choline EC20; stronger effect = higher value; LV-AA mutant CHT in HEK293 cells. Q9GZV3. 310,000 compounds, 0.49% hits. B-score at 10 µM;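 active = initial fluorescence not abnormally high and integrated response B-score, plate-corrected, over 3 SD above library mean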
PolyA inhibitor: yeast polyadenylation inhibition; S. cerevisiae SKY197-pL101 polyadenylation reporter, beta-gal luminescence; efflux-impaired pdr1/pdr3 knockout yeast; score 100 = 6 SD above DMSO; activity score, % at 12 µM; 300,000 compounds, 0.02% hits;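 active = lowest replicate activity score at least 50, where 100 means six control SD above control mean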;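 also: yeast exposed to compound for 9 h at 30 °C; higher score means more reporter readthrough which indicates perturbed polyadenylation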
CHT activ conf: human CHT activation, confirmatory screen; shares compounds with CHT allo act; CHT-expressing cells, membrane potential dye fluorescence (FDSS); % of choline EC20–EC90 response window; HEK293 expressing CHT LV-AA mutant; choline added at its EC20; activation, % at 10 µM; 2,500 compounds, 91% hits; AID 504833;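 active = primary screen active, with duplicate mean activation above negative control mean plus 3 SD, cut at about 11% in these data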
HEK293 MP dye: activity in parental HEK293 cells lacking CHT; shares compounds with CHT allo act; membrane potential dye fluorescence (FDSS); measured after EC20 choline addition; ratio readout change at 10 µM, hits read low; 2,500 compounds, 62% hits; AID 623908;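 active = duplicate-averaged ratio beyond 3 SD from buffer wells, up or down, though filed actives are nearly all decreases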
Numbers without * were called inactive; i = inactive; . = no result given.

SMILES | T cruzi repl | CHT inh | CHT allo act | PolyA inhibitor | CHT activ conf | HEK293 MP dye
CC(=O)Nc1ccc(C(=O)NCC2(N3CCCCC3)CCCCC2)cc1 | -7 | i | i | -1 | . | .
O=C(NC1CCCCC1)C(c1ccccc1)N(C(=O)c1cccs1)c1ccc2c(c1)OCO2 (stereo not given) | 18 | i | i | 5 | . | .
CN(C(=O)COC(=O)c1ccc(F)c(S(=O)(=O)N2CCOCC2)c1)C1CCS(=O)(=O)C1 (stereo not given) | -6 | i | i | 1 | . | .
CCN(CC)C(=O)C1CCN(Cc2cn(C)nc2-c2ccc(Oc3ccccc3)cc2)CC1 | 10 | i | i | -1 | 1 | i
O=C(CSc1ccc(F)cc1)Nc1ccc2c(c1)C(=O)NC2=O | -43 | i | i | 1 | . | .
CCN(CC)CCNC1=NCCn2c1cc1cc(OC)ccc12 | 50 | i | 8.2* | -1 | 60* | -51*
COc1ccc(C(CNC(=O)CSc2ccc(Br)cc2C)N2CCOCC2)cc1 (stereo not given) | 3 | i | i | 4 | -1 | i
COc1ccc(C(C(=O)NC2CCCCC2)N(C(=O)c2cccs2)c2ccc3c(c2)OCO3)cc1 (stereo not given) | 10 | i | i | -4 | . | .
COc1cccc(N2CCc3c(C)nc4ccc(Cl)cc4c32)c1 | 19 | i | i | -24 | 42* | -29*
CCOC(=O)N1CCN(C(=O)COC(=O)c2oc3ccc(OC)cc3c2C)CC1 | -8 | i | i | -12 | . | .
Cc1ccc(NS(=O)(=O)c2cc(Br)cnc2N)c(Cl)c1 | -10 | i | i | -3 | . | .
O=C(C1CCN(CC2CC=CCC2)CC1)N(CCc1ccccc1)Cc1ccccc1 (stereo not given) | 9 | i | i | -17 | 4 | i
CC1=C(C(=O)Nc2cc(C(=O)NCCC(C)C)ccc2C)SCCO1 | -14 | i | i | 21 | . | .
Nc1ccccc1C(=O)NNc1c2ccccc2nc2ccccc12 | 30 | i | i | 23 | . | .
O=C1/C(=C/c2cccc(F)c2)Oc2cc(O)ccc21 | 11 | i | i | -17 | . | .
CCOC(=O)c1c(NC(=O)COc2cccc3c2CCN(C)C3=O)sc2c1CCC2 | 18 | i | i | -3 | 25* | i
COc1ccc(CN2CCC(C(=O)Nc3ccc(Oc4ccccc4)nc3)CC2)cc1F | 16 | i | i | 5 | . | .
CN=Cc1c(NC)nc2c(C)cccn2c1=O | -14 | i | 9.3* | -7 | 43* | -27*
Cn1c(=O)c(=O)n(C)c2cc(S(=O)(=O)N3CCC(N4CCCCC4)CC3)ccc21 | -10 | i | 10* | 10 | 77* | -77*
Cc1cc(N2CCN(C)CC2)nc2ccc(NC(=O)c3ccc(Br)o3)cc12 | 31 | i | i | 5 | 44* | -30*
CC(C)N1CCN(Cc2ccncc2)CC1CCO (stereo not given) | -15 | i | i | 10 | . | .
CCC(C)(C)n1nnnc1C(c1ccccc1)N1CCc2ccccc2C1 (stereo not given) | 45 | i | 6.3* | 13 | 32* | i
Cc1cccc(OCc2n(CC(=O)OC3CC(C)CCC3C(C)C)c3ccccc3[n+]2C)c1 (stereo not given) | 65* | i | 9.3* | -6 | 41* | i
CN1CCc2c(sc(NC(=O)c3cc(Cl)sc3Cl)c2C(N)=O)C1 | -10 | i | i | -19 | 22* | i
O=C(NNc1ccc(Cl)cc1)C1CCC1 | -7 | i | i | -6 | 14* | i
SMILES | T cruzi repl | CHT inh | CHT allo act | PolyA inhibitor | CHT activ conf | HEK293 MP dye
COc1cccc(NC(=O)CSc2nnc(-c3ccoc3C)n2C)c1 | -3 | i | i | -9 | . | .
Cc1cc(/C=N/NC(N)=O)c(C)n1-c1ccc(F)cc1 | 1 | i | 14* | -3 | 23* | i
Cc1ccc(C)c(S(=O)(=O)NCC(c2ccco2)N2CCc3ccccc3C2)c1 (stereo not given) | 23 | i | i | -22 | . | .
COC(=O)c1ccc(C)c(NS(=O)(=O)c2ccc(OC)cc2)c1 | -17 | i | 8.1* | -27 | 48* | i
Cc1ccc(-c2cc3cccc[n+]3cc2-c2ccc(C)cc2)cc1 | 60* | i | 8.2* | -1 | 63* | -39*
CN(C(=O)COC(=O)c1nc(Cl)ccc1Cl)c1ccccc1 | -5 | i | i | -9 | . | .
Cc1cc(C)c(C#N)c(SCc2cn3ccccc3n2)n1 | -3 | i | 6.5* | 7 | 51* | -46*
CC(=O)c1ccc(NC(=S)N2CCN(c3ccccn3)CC2)cc1 | 4 | i | i | 22 | . | .
CCCNC(=O)c1ccc(N2CCC3(CC2)CC(c2ccccc2)=NO3)c(NC(=O)c2ccc(Br)cc2)c1 | 21 | i | i | 11 | . | .
O=C1CCC(c2ccc(-n3ccnc3)cc2)=NN1 | -1 | i | 7.3* | -12 | 23* | -28*
CN1C(C(=O)N2CCc3ccccc3C2)=CC(c2ccc(F)cc2)=NS1(=O)=O | 9 | i | 6.7* | 1 | 13* | i
Cc1ccc(-c2nc(SCC(=O)N(C)c3c(N)n(Cc4ccccc4)c(=O)[nH]c3=O)n[nH]2)cc1 | -3 | i | i | -7 | . | .
COc1ccc(-n2c(O)cnc2Nc2nc(C)cc(C)n2)cc1OC | -22 | i | 7.2* | 8 | 28* | -48*
N=c1c(S(=O)(=O)c2ccc(Br)cc2)cc2c(=O)n3ccccc3nc2n1C1CCCCC1 | 29 | i | i | 15 | . | .
C[C@@H]1CC=C[C@H]2[C@H]1C(=O)N(Cc1ccccc1)[C@H]2c1cccc([N+](=O)[O-])c1 | 15 | i | 6.3* | -13 | 26* | i
Cc1cc(NC(=O)c2cnn3cccnc23)no1 | -22 | i | 7.7* | 13 | 63* | -54*
COc1ccc(CN(C(=O)c2cccs2)c2ccccc2)cc1 | 3 | i | i | 8 | . | .
CCCNC(=O)c1ccc(N2CCC3(CC2)CC(c2cccc(Br)c2)=NO3)c([N+](=O)[O-])c1 | 23 | i | i | -13 | . | .
COc1ccc(C(C)=O)cc1CSc1nc2ccccc2c(=O)n1-c1ccccc1C | -3 | i | i | -27 | 25* | i
CC(=O)N1c2ccc(S(=O)(=O)NCCC(=O)Nc3cccc(Cl)c3)cc2CC1C (stereo not given) | 10 | i | i | 10 | . | .
O=C(CCc1nc2ccccc2s1)Nc1cccnc1 | -6 | i | i | -2 | . | .
Cc1cc(C)n(CCC(=O)N2CCCC(N3CCN(c4cccc(Cl)c4)CC3)C2)n1 (stereo not given) | 10 | i | i | -2 | . | .
Cc1nc([N+](=O)[O-])c(Br)n1Cc1ccc(Cl)c(Cl)c1 | 44 | . | . | 14 | . | .
COc1cc(OC)c(-c2nc3cnccc3n2C)cc1OC | -10 | i | 6.6* | 5 | 55* | -53*
CCC(=O)Nc1nnc(S(=O)(=O)N2CCCCCC2)s1 | 1 | i | i | 5 | . | .
